Reference: ChEMBL document CHEMBL4364279, “Design, synthesis, in-silico and biological evaluation of novel chalcone-O-carbamate derivatives as multifunctional agents for the treatment of Alzheimer's disease” (Eur J Med Chem, 2019)
The source made the active and inactive calls. The rule behind the calls is not given here.

Experiments:
[1] = target: Acetylcholinesterase (AChE) (Electrophorus electricus, UniProt O42275); assay: Inhibition of electric eel AChE at 25 uM using acetylthiocholine iodide as substrate incubated for 15 mins by Ellman's method relative to control; details: electric eel acetylcholinesterase (isolated enzyme), probe acetylthiocholine iodide
Acetylcholinesterase (AChE), sequence (O42275 whole entry): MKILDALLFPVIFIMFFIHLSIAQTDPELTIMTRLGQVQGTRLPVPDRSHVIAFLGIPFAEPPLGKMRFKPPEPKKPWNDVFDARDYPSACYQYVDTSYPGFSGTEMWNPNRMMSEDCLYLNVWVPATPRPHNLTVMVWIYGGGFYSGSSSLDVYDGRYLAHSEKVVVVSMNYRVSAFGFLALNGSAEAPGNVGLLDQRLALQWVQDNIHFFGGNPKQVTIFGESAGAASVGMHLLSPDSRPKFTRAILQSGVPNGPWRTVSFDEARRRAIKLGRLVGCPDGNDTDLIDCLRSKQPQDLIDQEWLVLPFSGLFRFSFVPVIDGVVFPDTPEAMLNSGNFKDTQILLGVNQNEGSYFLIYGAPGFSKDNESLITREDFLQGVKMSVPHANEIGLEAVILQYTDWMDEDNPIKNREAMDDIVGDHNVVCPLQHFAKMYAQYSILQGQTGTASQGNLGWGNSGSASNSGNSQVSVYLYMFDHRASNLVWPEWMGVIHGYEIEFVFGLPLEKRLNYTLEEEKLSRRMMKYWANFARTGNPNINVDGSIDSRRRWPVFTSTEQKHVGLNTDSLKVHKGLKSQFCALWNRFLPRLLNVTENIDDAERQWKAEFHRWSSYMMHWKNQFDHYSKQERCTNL

[2] = target: Cholinesterase (Equus caballus, UniProt P81908); assay: Inhibition of equine serum BuChE using S-butyrylthiocholine iodide as susbtrate preincubated for 6 mins followed by substrate addition measured up to 3 mins by Ellman's method
Cholinesterase, sequence (P81908 whole entry): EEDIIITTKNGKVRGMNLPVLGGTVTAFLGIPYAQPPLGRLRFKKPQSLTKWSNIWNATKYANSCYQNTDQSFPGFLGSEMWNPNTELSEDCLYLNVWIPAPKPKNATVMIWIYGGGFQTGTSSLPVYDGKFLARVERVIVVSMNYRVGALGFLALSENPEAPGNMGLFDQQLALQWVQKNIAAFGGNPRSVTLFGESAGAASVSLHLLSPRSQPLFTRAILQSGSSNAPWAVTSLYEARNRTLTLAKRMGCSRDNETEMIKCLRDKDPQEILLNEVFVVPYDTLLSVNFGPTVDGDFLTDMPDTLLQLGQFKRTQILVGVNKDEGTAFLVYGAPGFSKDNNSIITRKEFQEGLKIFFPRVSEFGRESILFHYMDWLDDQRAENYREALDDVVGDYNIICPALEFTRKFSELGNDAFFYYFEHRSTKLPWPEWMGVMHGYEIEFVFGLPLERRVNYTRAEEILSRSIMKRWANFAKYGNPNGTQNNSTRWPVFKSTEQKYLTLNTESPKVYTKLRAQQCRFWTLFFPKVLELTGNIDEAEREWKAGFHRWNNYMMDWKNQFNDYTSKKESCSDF

[3] = target: Cholinesterase (Equus caballus) (UniProt P81908); assay: Reversible inhibition of equine serum BuChE assessed as enzyme activity at 0.1 times IC50 using butyrylthiocholine iodide as substrate by Ellman's method relative to control; set-up: scale not given: the % may be the effect or the level left
Cholinesterase (Equus caballus), sequence (P81908 whole entry): as above
Procedure, shortened: (§1)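 Reversibility tested by recovery of equine serum BuChE activity after dilution of inhibitor, with activity monitored over time up to 240 min by the Ellman method (DTNB read at 412 nm). Activity expressed relative to untreated control. Three independent experiments.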

[4] = target: Cholinesterase (Equus caballus) (UniProt P81908); assay: Reversible inhibition of equine serum BuChE assessed as enzyme activity at 0.1 times IC50 using butyrylthiocholine iodide as substrate measured at 120 mins by Ellman's method relative to control; set-up: scale not given: the % may be the effect or the level left; procedure, shortened: as §1
[5] = target: Cholinesterase (Homo sapiens) (UniProt P06276); assay: Reversible competitive inhibition of BuChE (unknown origin) assessed as […] at 1 to 6 uM using butyrylthiocholine iodide as susbtrate
Cholinesterase (Homo sapiens), sequence (P06276 whole entry): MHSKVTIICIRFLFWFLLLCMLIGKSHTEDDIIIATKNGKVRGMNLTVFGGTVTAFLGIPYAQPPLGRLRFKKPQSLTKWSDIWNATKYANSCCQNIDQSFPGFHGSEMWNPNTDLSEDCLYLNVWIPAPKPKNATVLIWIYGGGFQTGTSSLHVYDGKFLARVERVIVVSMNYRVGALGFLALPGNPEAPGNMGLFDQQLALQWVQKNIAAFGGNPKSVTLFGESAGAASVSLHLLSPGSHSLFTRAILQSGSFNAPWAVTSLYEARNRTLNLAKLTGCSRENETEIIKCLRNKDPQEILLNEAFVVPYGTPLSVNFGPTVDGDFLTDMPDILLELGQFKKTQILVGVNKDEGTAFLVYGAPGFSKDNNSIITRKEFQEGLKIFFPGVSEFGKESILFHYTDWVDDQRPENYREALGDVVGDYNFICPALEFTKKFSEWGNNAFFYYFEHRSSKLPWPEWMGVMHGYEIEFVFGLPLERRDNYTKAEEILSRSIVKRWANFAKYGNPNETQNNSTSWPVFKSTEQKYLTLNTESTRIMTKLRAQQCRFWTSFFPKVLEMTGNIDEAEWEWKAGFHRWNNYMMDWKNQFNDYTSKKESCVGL

[6] = Antioxidant activity assessed as trolox equivalents of AAPH radical scavenging activity preincubated for 15 mins followed by AAPH addition and measured every minute for 90 mins by ORAC-FL assay; type: functional
[7] = target: T1, Amine oxidase [flavin-containing] B (Homo sapiens, UniProt P27338); assay: biochemical; type: cell-based
T1 sequence (P27338 whole entry): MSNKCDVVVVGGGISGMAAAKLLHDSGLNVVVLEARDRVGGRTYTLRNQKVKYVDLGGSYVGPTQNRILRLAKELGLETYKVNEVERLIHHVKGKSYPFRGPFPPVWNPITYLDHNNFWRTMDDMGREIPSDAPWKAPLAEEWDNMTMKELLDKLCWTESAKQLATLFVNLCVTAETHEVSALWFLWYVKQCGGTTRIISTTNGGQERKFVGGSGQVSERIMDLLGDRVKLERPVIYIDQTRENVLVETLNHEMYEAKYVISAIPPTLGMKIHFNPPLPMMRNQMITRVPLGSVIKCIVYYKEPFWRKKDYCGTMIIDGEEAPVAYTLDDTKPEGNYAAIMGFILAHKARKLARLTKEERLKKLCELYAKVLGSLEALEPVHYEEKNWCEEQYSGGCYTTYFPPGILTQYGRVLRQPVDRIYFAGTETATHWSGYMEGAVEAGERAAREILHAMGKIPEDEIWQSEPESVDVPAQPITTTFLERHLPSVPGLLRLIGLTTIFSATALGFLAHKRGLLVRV

[8] = target: Amyloid-beta precursor protein (Homo sapiens) (UniProt P05067); assay: Inhibition of self-induced amyloid beta (1 to 42) (unknown origin) aggregation at 25 uM after 24 hrs by thioflavin-T based fluorescence assay relative to control
Amyloid-beta precursor protein (Homo sapiens), sequence (P05067 whole entry, the tested form may be a part): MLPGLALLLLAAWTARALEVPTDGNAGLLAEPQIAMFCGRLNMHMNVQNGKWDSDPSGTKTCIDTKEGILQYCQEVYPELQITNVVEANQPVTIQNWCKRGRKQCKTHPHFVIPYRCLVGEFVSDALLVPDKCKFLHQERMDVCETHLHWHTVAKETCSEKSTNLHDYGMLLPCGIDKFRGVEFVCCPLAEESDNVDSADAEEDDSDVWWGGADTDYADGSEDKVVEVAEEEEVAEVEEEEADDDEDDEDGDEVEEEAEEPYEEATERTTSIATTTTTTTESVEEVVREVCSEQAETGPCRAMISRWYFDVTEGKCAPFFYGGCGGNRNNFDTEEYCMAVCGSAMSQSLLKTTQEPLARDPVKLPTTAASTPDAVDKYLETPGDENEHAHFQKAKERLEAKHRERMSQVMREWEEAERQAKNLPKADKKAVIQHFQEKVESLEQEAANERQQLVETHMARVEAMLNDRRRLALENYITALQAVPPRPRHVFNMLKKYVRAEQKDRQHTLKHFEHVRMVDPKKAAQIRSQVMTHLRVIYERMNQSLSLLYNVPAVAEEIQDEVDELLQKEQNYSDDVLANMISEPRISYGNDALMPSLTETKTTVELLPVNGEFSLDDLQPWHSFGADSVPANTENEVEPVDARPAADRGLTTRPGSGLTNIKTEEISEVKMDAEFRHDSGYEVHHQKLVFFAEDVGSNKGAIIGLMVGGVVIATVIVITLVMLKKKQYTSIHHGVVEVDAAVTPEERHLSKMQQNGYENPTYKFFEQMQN

[9] = Inhibition of Cu2+-induced amyloid beta (1 to 42 residues) (unknown origin) aggregation at 25 uM after 24 hrs by thioflavin-T based fluorescence assay relative to control
Procedure, shortened: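 Aβ1-42 (25 µM) and Cu2+ (25 µM) incubated at 37 °C for 24 h with or without compound (25 µM). ThT (5 µM in 50 mM glycine-NaOH, pH 8.5) then added; fluorescence read at ex 446/em 490 nm. Inhibition = (1−IFi/IFc)×100 after background subtraction. Three independent experiments.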

[10] = Metal chelating activity of the compound assessed as formation of Al3+-compound complex by measuring red shift in maximum absorption at 37.5 uM after 30 mins by UV-vis absorption spectra analysis (reference value: 359 nanometer)
Procedure, shortened: (§2)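 Metal binding examined by plate-reader absorbance scan using CuCl2, ZnCl2, AlCl3, FeSO4, CuCl and Fe(NO3)3 as metal sources.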

[11] = Metal chelating activity of the compound assessed as formation of Zn2+-compound complex at 37.5 uM after 30 mins by UV-vis absorption spectra analysis; procedure, shortened: as §2
[12] = Metal chelating activity assessed as mole fraction of compound required to show 1:1 stoichiometry for compound-Cu2+ complex at 37.5 uM after 30 mins by UV spectrometry method
Procedure, shortened: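 Molar-ratio method: a methanol solution of compound (final 37.5 µM) titrated with ascending amounts of CuCl2, with absorbance followed at 426 nm by plate reader.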

[13] = Inhibition of Cu2+-induced amyloid beta (1 to 42 residues) (unknown origin) aggregation assessed as appearance of small bulk aggregates at 25 uM after 24 hrs uranyl acetate staining-based by TEM analysis
Procedure, shortened: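 Aβ1-42 (25 µM) and Cu2+ (25 µM) incubated with compound at 37 °C for 24 h. Aliquots applied to carbon-coated copper/rhodium grids for 2 min at room temperature, washed with water, stained with 1% w/v uranyl acetate, air-dried 15 min, then examined by field-emission TEM.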

[14] = Disaggregation of Cu2+-induced preformed fibrils of amyloid beta (1 to 42 residues) (unknown origin) at 25 uM measured after 24 hrs by TEM analysis
Procedure, shortened: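 Aβ1-42 (25 µM) with Cu2+ (25 µM) at 37 °C for 24 h, then compound (25 µM) added for another 24 h. 10 µL aliquots put on carbon-coated copper/rhodium grids for 2 min at room temperature, washed twice with water, stained with 1% w/v uranyl acetate, dried 15 min, then imaged by field-emission TEM.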

[15] = tested on: PC-12; assay: Neuroprotective activity against H2O2-induced cell death in rat PC12 cells assessed as cell viability at 10 uM pretreated for 2 hrs followed by H2O2 addition measured after 30 mins by MTT assay (reference value: 49.6%); type: functional; details: read-out: Activity
[16] = tested on: PC-12; assay: Neuroprotective activity against H2O2-induced cell death in rat PC12 cells assessed as cell viability at 1 uM pretreated for 2 hrs followed by H2O2 addition measured after 30 mins by MTT assay (reference value: 49.6%); type: functional; details: read-out: Activity
[17] = Toxicity in Kunming mouse assessed as abnormal behavior at 20 to 500 mg/kg measured up to 14 days; type: organism-based; details: in vivo, 336 h
[18] = tested on: Mus musculus; assay: Reversal of scopolamine-induced memory cognitive memory impairment in Kunming mouse assessed as change in spontaneous alteration behavior at 23.4 mg/kg, ig pretreated for 30 mins followed by scopolamine challenge and after 30 mins by Y-maze test (reference value: 45.6%); type: functional
[19] = tested on: Mus musculus; assay: Reversal of scopolamine-induced memory cognitive memory impairment in Kunming mouse assessed as increase in spontaneous alteration behavior at 2.6 mg/kg, ig pretreated for 30 mins followed by scopolamine challenge and after 30 mins by Y-maze test; type: functional, organism-based

SMILES: CCN(C)C(=O)Oc1cccc(/C=C/C(=O)c2ccccc2O)c1
- inhibition at 0.25 h, 25 µM [1]: 26.2%
- IC50 [2]: 3.1 µM
- Activity [3]: 50.8%
- Activity [4]: < 75.1%
- inhibition [5]: Active
- Activity [6]: 1.3 µMequiv/µM
- IC50 [7]: 1300 nM
- inhibition [8]: 63.9%
- inhibition [9]: 78.3%
- Activity [10]: 428 nm
- Activity [11]: inactive
- Activity [12]: 0.97 molar ratio
- inhibition [13]: Active
- Activity [14]: Active
- viability at 10 µM [15]: 78.3%
- viability at 1 µM [16]: 62.9%
- Activity [17]: Non-Toxic
- Activity [18]: 59.5%
- Activity [19]: Active
